Structures are written as SMILES.

What all share (assay type): cell-free, HEK-293T
Assay [1] deals with T1, Phospholipase A and acyltransferase 3 (Homo sapiens, UniProt P53816).
T1 sequence (P53816 whole entry): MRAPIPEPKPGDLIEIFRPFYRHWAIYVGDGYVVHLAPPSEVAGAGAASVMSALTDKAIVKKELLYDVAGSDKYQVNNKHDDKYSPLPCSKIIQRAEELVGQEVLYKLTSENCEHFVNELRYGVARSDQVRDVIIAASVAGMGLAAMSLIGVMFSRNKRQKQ
Description: Inhibition of full-length C-terminal FLAG-tagged human PLAAT3 expressed in HEK293T cell lysate preincubated for 30 mins followed by MB064 addition and measured after 20 mins by SDS-PAGE based ABPP analysis. The following applies: for pIC50: hek-293t. The method in brief:
(§1)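 Dose–response competitive ABPP on cytosol only, from HEK293T overexpressing FLAG-tagged PLAAT. Inhibitor 30 min rt, then MB064 20 min rt. PLAAT2 0.25 μg/μL with 250 nM probe; PLAAT3 0.5 μg/μL with 250 nM; PLAAT4 and PLAAT5 1 μg/μL with 500 nM. Fluorescence normalized to Coomassie. IC50 from curves, reported as pIC50 ± SEM, n = 3.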

Assay [2] addresses T2, Phospholipase A and acyltransferase 2 (Homo sapiens, UniProt Q9NWW9).
T2 sequence (Q9NWW9 whole entry): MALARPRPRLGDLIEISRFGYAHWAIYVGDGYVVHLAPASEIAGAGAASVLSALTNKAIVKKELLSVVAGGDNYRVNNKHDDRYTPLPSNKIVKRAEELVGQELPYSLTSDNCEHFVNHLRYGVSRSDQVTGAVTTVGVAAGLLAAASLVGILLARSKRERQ
Description: Inhibition of full-length C-terminal FLAG-tagged human PLAAT2 expressed in HEK293T cell lysate preincubated for 30 mins followed by MB064 addition and measured after 20 mins by SDS-PAGE based ABPP analysis. The method, boiled down: as §1

For assay [3], the target named is T3, Phospholipase A and acyltransferase 5 (Homo sapiens, UniProt Q96KN8).
T3 sequence (Q96KN8 whole entry): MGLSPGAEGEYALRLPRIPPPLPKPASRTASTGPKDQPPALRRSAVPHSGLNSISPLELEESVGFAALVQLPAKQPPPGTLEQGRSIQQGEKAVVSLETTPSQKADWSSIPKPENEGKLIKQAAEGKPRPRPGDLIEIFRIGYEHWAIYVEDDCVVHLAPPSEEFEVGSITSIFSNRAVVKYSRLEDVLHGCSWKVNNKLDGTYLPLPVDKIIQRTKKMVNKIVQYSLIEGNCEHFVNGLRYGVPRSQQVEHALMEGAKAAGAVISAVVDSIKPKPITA
Kind of assay: Inhibition of full-length C-terminal FLAG-tagged human PLAAT5 expressed in HEK293T cell lysate preincubated for 30 mins followed by MB064 addition and measured after 20 mins by SDS-PAGE based ABPP analysis. The method, boiled down: as §1

The target in assay [4] is T4, Phospholipase A and acyltransferase 4 (Homo sapiens, UniProt Q9UL19).
T4 sequence (Q9UL19 whole entry): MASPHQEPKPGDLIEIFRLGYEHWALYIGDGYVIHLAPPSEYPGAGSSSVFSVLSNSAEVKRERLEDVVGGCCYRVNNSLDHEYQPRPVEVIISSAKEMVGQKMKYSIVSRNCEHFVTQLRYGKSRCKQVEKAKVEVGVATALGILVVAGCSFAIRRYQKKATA
Kind of assay: Inhibition of full-length C-terminal FLAG-tagged human PLAAT4 expressed in HEK293T cell lysate preincubated for 30 mins followed by MB064 addition and measured after 20 mins by SDS-PAGE based ABPP analysis. The method in brief: as §1

With `O=C(CCc1cccc(Cl)c1)C(=O)NCCc1ccccc1`, the IC50 (commonly the concentration that inhibits the measured activity by half) was 1580 nM in assay [1], 2510 nM in assay [2], 1260 nM in assay [3] and 1260 nM in assay [4].

`O=C(CCc1ccc(Cl)cc1)C(=O)N1CCC[C@H]1Cc1ccccc1`: the IC50 in assay [1], in assay [2], in assay [3] and in assay [4] was > 10000 nM in each case.

For the molecule `O=C(/C=C/c1cccc(-c2ccccc2)c1)C(=O)NCCc1ccccc1`, the IC50 in assay [1] was 3160 nM; in assay [2], 2510 nM; in assay [3] it was 1000 nM; in assay [4] it was 2510 nM.

For the molecule `CCOC(=O)C(F)(F)C(O)CCc1ccccc1` (configuration not stated), the IC50 in assay [1], in assay [2], in assay [3] and in assay [4] was > 10000 nM each time.

`O=C(CCc1ccc(Cl)cc1)C(=O)N1CCCC[C@H]1c1ccccc1`: the IC50 in assay [1], in assay [2], in assay [3] and in assay [4] was > 10000 nM each time.

Turning to `O=C(CCc1ccccc1Cl)C(=O)NCCc1ccccc1`, the IC50 in assay [1] was 2000 nM; in assay [2] it was 1260 nM; in assay [3] it was 1580 nM; in assay [4] it was 2510 nM.

`O=C(CCc1ccc(Cl)cc1)C(=O)NCCc1ccccc1`: in assay [1], the pIC50 (commonly the IC50 on a negative log10 scale, so that one unit is a factor of ten) amounted to 6.

Turning to `O=C(CCCc1ccccc1)C(=O)NCCc1ccc(Oc2ccnc(Cl)n2)cc1`, the concentration for half-maximal inhibition (IC50) is 251 nM in assay [1], 631 nM in assay [2], 79.4 nM in assay [3] and 200 nM in assay [4].

`O=C(/C=C/c1ccc(Cl)cc1)C(=O)NCCc1ccccc1`: the IC50 in assay [1] is 2510 nM; in assay [2], 1580 nM; in assay [3] it was 631 nM; in assay [4], 2510 nM.

In the case of `O=C(CCCc1ccccc1)C(=O)NCCc1ccc(Oc2ccc(C(F)(F)F)nc2)cc1`, the IC50 in assay [1] was 158 nM; in assay [2] it was 200 nM; in assay [3], 79.4 nM; in assay [4] it was 79.4 nM.

As for `O=C(CCc1ccc(Cl)c(Cl)c1)C(=O)NCCc1ccccc1`, the IC50 was 100 nM in assay [1], 2000 nM in assay [2], 100 nM in assay [3] and 1000 nM in assay [4].

As for `Cc1ccc(CCNC(=O)C(=O)CCCc2ccccc2)cc1`, the IC50 in assay [1] is 126 nM; in assay [2], 2000 nM; in assay [3] it was 39.8 nM; in assay [4], 1260 nM.

Turning to `O=C(CCc1ccccc1)[C@H](F)C(=O)NCc1ccccc1`, the IC50 in assay [1], in assay [2], in assay [3] and in assay [4] was > 10000 nM throughout.

Regarding `O=C(CCCc1ccccc1)C(=O)NCCc1ccccc1`, the IC50 was 398 nM in assay [1], 501 nM in assay [2], 100 nM in assay [3] and 631 nM in assay [4].

For the molecule `O=C(CCc1ccc(C(F)(F)F)cc1)C(=O)NCCc1ccccc1`, the IC50 in assay [1] is 7940 nM; in assay [2], 2000 nM; in assay [3], 316 nM; in assay [4], 2510 nM.

As to `Cc1ccc(CCC(=O)C(=O)NCCc2ccccc2)cc1`, the 50% inhibitory concentration (IC50) in assay [1] is 2000 nM; in assay [2] it was 5010 nM; in assay [3], 2510 nM; in assay [4], 1580 nM.

On to `O=C(CCc1ccc(Cl)cc1)C(=O)NCCCCc1ccccc1`, for which the IC50 is 1000 nM in assay [1], 631 nM in assay [2], 200 nM in assay [3] and 1580 nM in assay [4].

Consider `O=C(CCCc1ccccc1)C(=O)NCCc1ccc(Oc2ncccn2)cc1`, for which the IC50 in assay [1] was 2000 nM; in assay [2], 2000 nM; in assay [3] it was 251 nM; in assay [4], 1260 nM.

For the molecule `O=C(CCc1ccc(Cl)cc1)C(=O)N1CCCCC1`, the IC50 in assay [1], in assay [2], in assay [3] and in assay [4] was > 10000 nM throughout.

Take `O=C(CCc1ccccc1)CC(=O)NCc1ccccc1`: the IC50 in assay [1], in assay [2], in assay [3] and in assay [4] was > 10000 nM each time.

As to `O=C(CCCc1ccccc1)C(=O)NCCc1ccc(Oc2ccc(C(F)(F)F)cn2)cc1`, the pIC50 in assay [1] was 7. The IC50 in assay [3] is 31.6 nM; in assay [4] it was 631 nM.

Turning to `COc1ccc(CCNC(=O)C(=O)CCCc2ccccc2)cc1`, the IC50 in assay [1] is 794 nM; in assay [2], 1580 nM; in assay [3], 79.4 nM; in assay [4], 1580 nM.

On to `O=C(CCCc1ccccc1)C(=O)NCCc1ccc(Cl)cc1Cl`, for which the IC50 in assay [1] is 251 nM; in assay [2] it was 1260 nM; in assay [3] it was 63.1 nM; in assay [4] it was 794 nM.

Consider `COCCN(CCOC)C(=O)C(=O)CCc1ccc(Cl)cc1`, for which the IC50 in assay [1], in assay [2], in assay [3] and in assay [4] was > 10000 nM in each case.

As to `COc1ccc(/C=C/C(=O)C(=O)NCCc2ccccc2)cc1`, the IC50 is 5010 nM in assay [1], 1580 nM in assay [2], 1000 nM in assay [3] and 2510 nM in assay [4].

With `COc1ccc(CCC(=O)C(=O)NCCc2ccccc2)cc1`, the IC50 in assay [1] is 3160 nM; in assay [2], 3160 nM; in assay [3], 1260 nM; in assay [4], 1260 nM.

Take `O=C(NCCc1ccccc1)C(=O)c1ccccc1`: the IC50 in assay [1], in assay [2], in assay [3] and in assay [4] was > 10000 nM throughout.

As to `O=C(CCc1ccc(Cl)cc1)C(=O)N1CCOCC1`, the IC50 in assay [1], in assay [2], in assay [3] and in assay [4] was > 10000 nM throughout.

On to `O=C(CCc1ccccc1)C(F)(F)C(=O)NCc1ccccc1`, for which the IC50 in assay [1], in assay [2], in assay [3] and in assay [4] was > 10000 nM each time.

As for `O=C(CCc1ccc(Cl)cc1)C(=O)NCc1ccccc1`, the IC50 was 1580 nM in assay [1], 2510 nM in assay [2], 251 nM in assay [3] and 2510 nM in assay [4].

Consider `O=C(CCCc1ccccc1)C(=O)NCCc1ccc(Oc2cnccn2)cc1`, for which the IC50 in assay [1] is 251 nM; in assay [2], 501 nM; in assay [3], 63.1 nM; in assay [4], 631 nM.

On to `O=C(CCc1ccc(F)cc1)C(=O)NCCc1ccccc1`, for which the IC50 in assay [1] was 5010 nM; in assay [2], 7940 nM; in assay [3], 1580 nM; in assay [4] it was 10000 nM.

Turning to `COc1ccc(CCNC(=O)C(=O)CCCc2ccccc2)cc1OC`, the IC50 in assay [1] is 1000 nM; in assay [2], 5010 nM; in assay [3], 316 nM; in assay [4], 6310 nM.

As for `O=C(NCCc1ccccc1)C(=O)c1ccc(Cl)cc1`, the IC50 in assay [1], in assay [2], in assay [3] and in assay [4] was > 10000 nM each time.

As for `O=C(CCc1ccc(Cl)cc1)C(=O)N1CC[C@@H](c2ccccc2)C1`, the IC50 in assay [1], in assay [2], in assay [3] and in assay [4] was > 10000 nM each time.

Take `CN(CCc1ccccc1)C(=O)C(=O)CCc1ccc(Cl)cc1`: the IC50 in assay [1], in assay [2], in assay [3] and in assay [4] was > 10000 nM in each case.

As to `O=C(CCc1ccccc1)C(F)(F)C(=O)NCCc1ccccc1`, the 50% inhibitory concentration (IC50) in assay [1], in assay [2], in assay [3] and in assay [4] was > 10000 nM throughout.

With `O=C(CCCc1ccccc1)C(=O)NCCc1ccc(Br)cc1`, the IC50 in assay [1] was 158 nM; in assay [2], 251 nM; in assay [3], 10 nM; in assay [4], 200 nM.

Turning to `CN(C)C(=O)C(=O)CCc1ccc(Cl)cc1`, the IC50 in assay [1], in assay [2], in assay [3] and in assay [4] was > 10000 nM in each case.

For the origin of these results see ChEMBL document CHEMBL4622983, “Structure-Activity Relationship Studies of α-Ketoamides as Inhibitors of the Phospholipase A and Acyltransferase Enzyme Family” (J Med Chem, 2020).
